Results from ChEMBL document CHEMBL1147441, “A new series of potent oxindole inhibitors of CDK2” (Bioorg Med Chem Lett, 2004).

Key:
SW480 = test: In vitro inhibition of SW480 (human colon cancer) cell proliferation.; type: functional, cell-based
Method in brief: (§1)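 MTT-based proliferation assay run on tumour cells. IC50 values were taken from a single experiment.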

MDA-MB-435 = test: In vitro inhibition of MDA MB 435 (human breast cancer) cell proliferation.; type: functional, cell-based; method in brief: as §1
[1] = biological target: Cyclin-dependent kinase 2/cyclin E (Homo sapiens, UniProt P24941); test: In vitro inhibition of recombinant Cyclin Dependent Kinase-2/Cyclin E.; type: protein-complex assay

| Structure (SMILES) | IC50 (SW480) [nM] | IC50 (MDA-MB-435) [nM] | IC50 [1] [nM] |
| --- | --- | --- | --- |
| COc1cc[nH]c1/C=C1\C(=O)Nc2ccc(F)c(C#C[C@@H]3C[C@@H](O)CN3)c21 | 44 | 63 | 4 |
| CN[C@@H](C#Cc1c(F)ccc2c1/C(=C/c1[nH]ccc1OC)C(=O)N2)CO | 80 | 300 | 4 |
| CN[C@H](C#Cc1c(F)ccc2c1/C(=C/c1[nH]ccc1OC)C(=O)N2)[C@@H](C)O | 140 | 358 | 7 |
| COc1cc[nH]c1/C=C1\C(=O)Nc2ccc(F)c(I)c21 | – | > 30000 | 1000 |
| CCN[C@H](C#Cc1c(F)ccc2c1/C(=C/c1[nH]ccc1OC)C(=O)N2)CO | 566 | 1160 | 21 |
| CCN[C@H](C#Cc1c(F)ccc2c1/C(=C/c1[nH]ccc1OC)C(=O)N2)[C@@H](C)O | 549 | 1070 | 18 |
| COc1cc[nH]c1/C=C1\C(=O)Nc2ccc(F)c(C#C[C@@H]3C[C@H](O)CN3)c21 | 90 | 110 | 5 |

Now from value to molecule:

| IC50 (SW480) [nM] | IC50 (MDA-MB-435) [nM] | IC50 [1] [nM] | Structure (SMILES) |
| --- | --- | --- | --- |
| 130 | 110 | 21 | COc1cc[nH]c1/C=C1\C(=O)Nc2ccc(F)c(C#C[C@@H](C)O)c21 |
| 1180 | 2620 | 45 | COc1cc[nH]c1/C=C1\C(=O)Nc2ccc(F)c(C#C[C@@H](NS(C)(=O)=O)[C@@H](C)O)c21 |
| 205 | 300 | 5 | COc1cc[nH]c1/C=C1\C(=O)Nc2ccc(F)c(C#C[C@@H](N)CO)c21 |
| 110 | 130 | 4 | COc1cc[nH]c1/C=C1\C(=O)Nc2ccc(F)c(C#CC(O)CN)c21 (configuration not stated) |
